Reference: ChEMBL document CHEMBL2046301, “Synthesis and antimycobacterial activity of some phthalimide derivatives” (Bioorg Med Chem, 2012)
≈ marks a conversion by molar mass, not a printed value.

Legend:
[1] = system: Mycobacterium tuberculosis; assay: Antimycobacterial activity against Mycobacterium tuberculosis H37Ra ATCC 25177 by microbroth dilution method; assay type: functional
In short: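 M. tuberculosis H37Ra (ATCC 25177) colonies suspended in Middlebrook 7H9 broth to 1.0 McFarland, diluted tenfold, mixed 1:1 with twofold compound dilutions (DMSO stocks; final 256 to 1 µg/mL). Growth was checked by Kinyoun acid-fast smear. MIC = lowest concentration giving complete inhibition.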

[2] = system: L929; assay: Cytotoxicity against mouse L929 cells at 0.1 mM after 24 hrs by MTT assay; assay type: cell-based; settings: l929, 24 h, 100 µM
In short: (§1)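 L929 mouse fibroblasts seeded at 3 × 10³ cells/well in 100 µl medium; cell-free medium wells as controls. Exposed to compounds at 10^-4 M for 24 h. Viable cells quantified by MTT with absorbance read at 570 nm. Viability given as percent of absorbance of unexposed cells. Each experiment repeated three times.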

[3] = Cytotoxicity against mouse L929 cells at 0.1 mM assessed as cell viability after 24 hrs by MTT assay; assay type: cell-based; settings: read-out: Activity; in short: as §1

Row | Structure (SMILES) | MBC [1] [µg/mL] | MIC [1] [µg/mL] | Activity [2] | viability at 24 h, 100 µM [3] [%]
1 | CC(=O)NS(=O)(=O)c1ccc(N2C(=O)c3ccccc3C2=O)cc1 | 256 (≈ 743 µM) | 256 (≈ 743 µM) | Non-toxic | –
2 | O=C(NS(=O)(=O)c1ccc(N2C(=O)c3ccccc3C2=O)cc1)c1ccccc1 | 256 (≈ 630 µM) | 128 (≈ 315 µM) | Non-toxic | –
3 | O=C1c2ccccc2C(=O)N1c1ccc(S(=O)(=O)Nc2nccs2)cc1 | 256 (≈ 664 µM) | 256 (≈ 664 µM) | Non-toxic | –
4 | CC(=O)NS(=O)(=O)c1ccc(N2C(=O)c3c(F)c(F)c(F)c(F)c3C2=O)cc1 | 128 (≈ 307 µM) | 64 (≈ 154 µM) | Non-toxic | –
5 | O=C(NS(=O)(=O)c1ccc(N2C(=O)c3c(F)c(F)c(F)c(F)c3C2=O)cc1)c1ccccc1 | 128 (≈ 268 µM) | 64 (≈ 134 µM) | Non-toxic | –
6 | O=C1c2c(F)c(F)c(F)c(F)c2C(=O)N1c1ccc(S(=O)(=O)Nc2ncccn2)cc1 | 64 (≈ 141 µM) | 32 (≈ 70.7 µM) | Non-toxic | –
7 | Cc1cc(C)nc(NS(=O)(=O)c2ccc(N3C(=O)c4c(F)c(F)c(F)c(F)c4C3=O)cc2)n1 | 128 (≈ 266 µM) | 32 (≈ 66.6 µM) | Toxic | –
8 | O=C1c2c(F)c(F)c(F)c(F)c2C(=O)N1c1ccc(S(=O)(=O)Nc2nccs2)cc1 | 64 (≈ 140 µM) | 64 (≈ 140 µM) | Non-toxic | –
9 | Cc1cc(NS(=O)(=O)c2ccc(N3C(=O)c4c(F)c(F)c(F)c(F)c4C3=O)cc2)no1 | 128 (≈ 281 µM) | 32 (≈ 70.3 µM) | Toxic | < 50
10 | Cc1ccnc(NS(=O)(=O)c2ccc(N3C(=O)c4c(F)c(F)c(F)c(F)c4C3=O)cc2)n1 | 256 (≈ 549 µM) | 128 (≈ 274 µM) | – | –
11 | COc1ncnc(NS(=O)(=O)c2ccc(N3C(=O)c4c(F)c(F)c(F)c(F)c4C3=O)cc2)c1OC | 64 (≈ 125 µM) | 32 (≈ 62.5 µM) | Toxic | < 50
12 | NNC(=O)c1ccncc1 [ISONIAZID] | – | < 0.2 | – | –
13 | Nc1ccc(S(=O)(=O)NC(=O)c2ccccc2)cc1 [SULFABENZAMIDE] | 256 (≈ 926 µM) | 32 (≈ 116 µM) | – | –
14 | CC(=O)NS(=O)(=O)c1ccc(N)cc1 [SULFACETAMIDE] | 256 (≈ 1190 µM) | 64 (≈ 299 µM) | – | –
15 | Nc1ccc(S(=O)(=O)Nc2ncccn2)cc1 [SULFADIAZINE] | 128 (≈ 511 µM) | 8 (≈ 32 µM) | – | –
16 | COc1ncnc(NS(=O)(=O)c2ccc(N)cc2)c1OC [SULFADOXINE] | 256 (≈ 825 µM) | 32 (≈ 103 µM) | – | –
17 | Cc1ccnc(NS(=O)(=O)c2ccc(N)cc2)n1 [SULFAMERAZINE] | 256 (≈ 969 µM) | 32 (≈ 121 µM) | – | –
18 | Cc1cc(C)nc(NS(=O)(=O)c2ccc(N)cc2)n1 [SULFAMETHAZINE] | 256 (≈ 920 µM) | 32 (≈ 115 µM) | – | –
19 | Cc1cc(NS(=O)(=O)c2ccc(N)cc2)no1 [SULFAMETHOXAZOLE] | 256 (≈ 1010 µM) | 32 (≈ 126 µM) | – | –
20 | Nc1ccc(S(=O)(=O)Nc2nccs2)cc1 [SULFATHIAZOLE] | 16 (≈ 62.7 µM) | 4 (≈ 15.7 µM) | – | –
21 | O=C1CCC(N2C(=O)c3ccccc3C2=O)C(=O)N1 (stereo not drawn) [THALIDOMIDE] | 256 (≈ 991 µM) | 128 (≈ 496 µM) | – | –
